Assay results: ChEMBL document CHEMBL2396573, “Synthesis and evaluation of 8-amino-[1,2,4]triazolo[4,3-a]pyridin-3(2H)-one derivatives as glycogen synthase kinase-3 (GSK-3) inhibitors” (Bioorg Med Chem Lett, 2013)

How the values were obtained:
[1] = target: Glycogen synthase kinase-3 (Homo sapiens, UniProt P49840+P49841); assay: Inhibition of recombinant human GSK3 using YRRAAVPPSPSLSRHSSPHQ(pS)EDEEE as substrate preincubated for 10 mins followed by [33P-gamma]-ATP addition measured after 30 mins by liquid scintillation counting analysis; type: protein assay
In short: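 Reaction started with 1 µM ATP […] 33P-γ-ATP, run 30 min at 30 °C, and stopped with 3% phosphoric acid. Product captured on P81 paper and read by scintillation counting. IC50 is the mean of triplicates.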

[2] = Inhibition of GSK3 in rat […] cells assessed as reduction in glucose production after overnight incubation by fluorescence assay; type: cell-based
In short: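 Rat hepatoma H4IIE cells grown in DMEM + 10% FBS, 2 mM L-glutamine and penicillin–streptomycin at 37 °C, 5% CO2, and passaged at 75% confluence. Plated at 100,000 cells/well, attached ~3 h, then PBS-washed and held overnight in glucose- and serum-free DMEM with 20 mM lactate and 2 mM pyruvate. Compounds, diluted in this medium, added overnight. Glucose in medium read with Amplex Red/glucose oxidase (30 min, dark; ex 560/em 615 nm); mean of triplicates.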

[3] = target: Mitogen-activated protein kinase 13 (Homo sapiens) (UniProt O15264); assay: Inhibition of human SAPK4 at 10 uM relative to control
Chain of Mitogen-activated protein kinase 13 (Homo sapiens) (O15264 whole entry): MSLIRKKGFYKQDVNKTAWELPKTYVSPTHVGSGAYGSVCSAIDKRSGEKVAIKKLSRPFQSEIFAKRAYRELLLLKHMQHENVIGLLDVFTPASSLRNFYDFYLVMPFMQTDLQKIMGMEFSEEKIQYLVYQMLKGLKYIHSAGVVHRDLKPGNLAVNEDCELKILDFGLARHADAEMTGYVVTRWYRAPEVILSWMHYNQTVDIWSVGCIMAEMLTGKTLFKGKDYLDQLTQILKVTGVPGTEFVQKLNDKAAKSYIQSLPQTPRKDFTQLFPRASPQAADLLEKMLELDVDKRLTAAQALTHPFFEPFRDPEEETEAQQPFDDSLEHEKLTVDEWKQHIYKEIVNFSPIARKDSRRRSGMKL

[4] = target: Cyclin-dependent kinase 5/CDK5 activator 1 (Homo sapiens) (UniProt Q00535+Q15078); assay: Inhibition of human CDK5/p25 at 10 uM relative to control; type: protein-complex assay
Chain of Cyclin-dependent kinase 5/CDK5 activator 1 (Homo sapiens) (Q00535 whole entry): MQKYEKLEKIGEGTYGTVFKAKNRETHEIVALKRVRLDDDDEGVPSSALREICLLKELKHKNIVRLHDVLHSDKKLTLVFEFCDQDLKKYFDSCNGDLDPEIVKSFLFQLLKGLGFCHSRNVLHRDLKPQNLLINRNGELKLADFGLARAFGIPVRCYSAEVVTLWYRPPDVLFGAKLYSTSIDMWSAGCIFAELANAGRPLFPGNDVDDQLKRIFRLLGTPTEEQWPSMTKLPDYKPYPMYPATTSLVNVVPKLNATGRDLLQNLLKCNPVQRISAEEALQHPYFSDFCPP
Chain of Cyclin-dependent kinase 5/CDK5 activator 1 (Homo sapiens) (Q15078 99-307 partner limits assumed): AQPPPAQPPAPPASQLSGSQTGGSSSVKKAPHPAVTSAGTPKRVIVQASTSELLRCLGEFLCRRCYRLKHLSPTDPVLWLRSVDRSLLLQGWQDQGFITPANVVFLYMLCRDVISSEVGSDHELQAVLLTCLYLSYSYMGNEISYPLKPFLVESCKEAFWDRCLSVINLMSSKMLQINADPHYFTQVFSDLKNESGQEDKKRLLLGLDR

[5] = target: Glycogen synthase kinase-3 alpha (Homo sapiens) (UniProt P49840); assay: Inhibition of human GSK3alpha at 10 uM relative to control
[6] = target: Glycogen synthase kinase-3 beta (Homo sapiens) (UniProt P49841); assay: Inhibition of human GSK3beta at 10 uM relative to control
[7] = target: Mitogen-activated protein kinase 12 (Homo sapiens) (UniProt P53778); assay: Inhibition of human SAPK3 at 10 uM relative to control
[8] = Ratio of drug level from brain to plasma in ICR mouse at 30 mg/kg, iv measured at 0.75 hrs; type: ADME, organism-based; parameters: dose 30 mg/kg, route intravenous; settings: read-out: BPR
In short: (§1)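 ICR mice, n = 3, given a single iv dose of 30 mg/kg. Plasma (ng/ml) and brain (ng/g) concentrations measured by LC/MS/MS at 0.25 and 0.75 h. Brain/plasma ratio taken from these paired values.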

[9] = Elimination half life in rat at 5 mg/kg, po by LC/MS/MS analysis; type: ADME, organism-based; parameters: dose 5 mg/kg, route oral; settings: in vivo, read-out: beta t1/2 (converted)
In short: (§2)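 Rat PK, n = 3 animals; iv dose 3 mg/kg, oral dose 5 mg/kg. Plasma levels quantified by LC/MS/MS after dosing. Derived parameters: AUC0–inf, clearance, elimination half-life and oral bioavailability (F).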

[10] = target: Mitogen-activated protein kinase 14 (Homo sapiens) (UniProt Q16539); assay: Inhibition of human SAPK2A at 10 uM relative to control
[11] = Drug uptake in ICR mouse brain at 30 mg/kg, iv measured at 0.25 hrs by LC/MS/MS analysis; type: ADME, organism-based; parameters: dose 30 mg/kg, route intravenous; settings: read-out: Drug uptake; in short: as §1
[12] = Drug uptake in ICR mouse brain at 30 mg/kg, iv measured at 0.75 hrs by LC/MS/MS analysis; type: ADME, organism-based; parameters: dose 30 mg/kg, route intravenous; settings: read-out: Drug uptake; in short: as §1
[13] = target: Serine/threonine-protein kinase Sgk1 (Homo sapiens) (UniProt O00141); assay: Inhibition of human SGK at 10 uM relative to control
[14] = Ratio of drug level from brain to plasma in ICR mouse at 30 mg/kg, iv measured at 0.25 hrs; type: ADME, organism-based; parameters: dose 30 mg/kg, route intravenous; settings: read-out: BPR; in short: as §1
[15] = target: MAP kinase-activated protein kinase 2 (Homo sapiens) (UniProt P49137); assay: Inhibition of human MAPKAP-K2 at 10 uM relative to control
[16] = target: Phosphorylase b kinase gamma catalytic chain, liver/testis isoform (Homo sapiens) (UniProt P15735); assay: Inhibition of human PhKgamma2 at 10 uM relative to control
Homo sapiens = species on record: Homo sapiens; assay: Inhibition of human PKA at 10 uM relative to control
[17] = target: Ribosomal protein S6 kinase alpha-3 (Homo sapiens) (UniProt P51812); assay: Inhibition of human RSK2 at 10 uM relative to control
[18] = Elimination half life in rat at 3 mg/kg, iv by LC/MS/MS analysis; type: ADME, organism-based; parameters: dose 3 mg/kg, route intravenous; settings: in vivo, read-out: beta t1/2 (converted); in short: as §2
[19] = target: Dual specificity mitogen-activated protein kinase kinase 1 (Homo sapiens) (UniProt Q02750); assay: Inhibition of human MEK1 at 10 uM relative to control
[20] = target: Casein kinase II (Homo sapiens) (UniProt P67870+P68400+P19784); assay: Inhibition of human CK2 at 10 uM relative to control; type: protein-complex assay
[21] = target: Mitogen-activated protein kinase 8 (Homo sapiens) (UniProt P45983); assay: Inhibition of human JNK1alpha1 at 10 uM relative to control
Chain of Mitogen-activated protein kinase 8 (Homo sapiens) (P45983 whole entry): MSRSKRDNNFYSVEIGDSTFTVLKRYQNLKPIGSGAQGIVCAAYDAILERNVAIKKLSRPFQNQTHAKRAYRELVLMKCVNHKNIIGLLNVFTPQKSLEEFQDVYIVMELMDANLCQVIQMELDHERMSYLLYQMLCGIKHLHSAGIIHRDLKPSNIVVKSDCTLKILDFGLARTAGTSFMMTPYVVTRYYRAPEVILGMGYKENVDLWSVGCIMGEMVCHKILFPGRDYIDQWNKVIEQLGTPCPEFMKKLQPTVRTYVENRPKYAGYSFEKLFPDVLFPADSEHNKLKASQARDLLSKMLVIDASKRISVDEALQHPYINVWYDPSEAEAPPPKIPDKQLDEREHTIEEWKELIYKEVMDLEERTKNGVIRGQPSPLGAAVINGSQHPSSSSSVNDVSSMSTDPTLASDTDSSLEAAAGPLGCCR

[22] = target: Protein kinase C alpha type (Homo sapiens) (UniProt P17252); assay: Inhibition of human PKCalpha at 10 uM relative to control
[23] = target: Ribosomal protein S6 kinase beta-1 (Homo sapiens) (UniProt P23443); assay: Inhibition of human p70S6K at 10 uM relative to control
Chain of Ribosomal protein S6 kinase beta-1 (Homo sapiens) (P23443 whole entry, looked up): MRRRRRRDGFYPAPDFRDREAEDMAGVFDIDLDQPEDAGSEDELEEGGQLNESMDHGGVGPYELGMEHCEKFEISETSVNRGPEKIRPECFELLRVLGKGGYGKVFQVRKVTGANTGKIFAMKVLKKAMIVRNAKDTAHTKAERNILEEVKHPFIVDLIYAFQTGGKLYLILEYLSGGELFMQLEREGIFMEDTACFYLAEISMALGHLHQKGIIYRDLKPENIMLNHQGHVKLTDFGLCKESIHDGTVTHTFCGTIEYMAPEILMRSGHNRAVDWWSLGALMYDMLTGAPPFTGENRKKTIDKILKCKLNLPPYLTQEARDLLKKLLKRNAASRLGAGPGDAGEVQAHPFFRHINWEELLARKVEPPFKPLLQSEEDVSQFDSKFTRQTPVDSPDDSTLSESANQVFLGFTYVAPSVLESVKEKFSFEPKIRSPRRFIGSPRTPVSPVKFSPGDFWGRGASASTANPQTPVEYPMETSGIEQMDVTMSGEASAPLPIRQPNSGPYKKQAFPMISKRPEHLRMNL

[24] = Clearance in rat at 3 mg/kg, iv by LC/MS/MS analysis; type: ADME, organism-based; parameters: dose 3 mg/kg, route intravenous; settings: in vivo; in short: as §2
[25] = Solubility of the compound in water; type: physicochemical
[26] = target: Tyrosine-protein kinase Lck (Homo sapiens) (UniProt P06239); assay: Inhibition of human LCK at 10 uM relative to control
Chain of Tyrosine-protein kinase Lck (Homo sapiens) (P06239 2-509 limits assumed): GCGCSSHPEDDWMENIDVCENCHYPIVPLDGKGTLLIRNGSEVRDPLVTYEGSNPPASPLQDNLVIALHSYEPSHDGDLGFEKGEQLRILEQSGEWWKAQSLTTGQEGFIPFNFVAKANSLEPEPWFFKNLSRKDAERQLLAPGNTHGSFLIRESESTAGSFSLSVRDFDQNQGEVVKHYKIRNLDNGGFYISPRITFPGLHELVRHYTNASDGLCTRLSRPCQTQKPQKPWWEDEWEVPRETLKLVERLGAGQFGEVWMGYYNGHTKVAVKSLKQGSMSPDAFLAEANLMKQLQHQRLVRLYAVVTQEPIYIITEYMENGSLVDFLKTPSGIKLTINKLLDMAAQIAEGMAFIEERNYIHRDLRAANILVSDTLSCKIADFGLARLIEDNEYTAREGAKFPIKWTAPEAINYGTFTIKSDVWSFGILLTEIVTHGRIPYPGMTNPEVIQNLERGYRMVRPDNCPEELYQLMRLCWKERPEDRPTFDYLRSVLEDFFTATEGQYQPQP

[27] = target: 5'-AMP-activated protein kinase catalytic subunit alpha-1 (Homo sapiens) (UniProt Q13131); assay: Inhibition of human AMPKalpha1 at 10 uM relative to control
[28] = target: 3-phosphoinositide-dependent protein kinase 1 (Homo sapiens) (UniProt O15530); assay: Inhibition of human PDK1 at 10 uM relative to control
Chain of 3-phosphoinositide-dependent protein kinase 1 (Homo sapiens) (O15530 whole entry, looked up): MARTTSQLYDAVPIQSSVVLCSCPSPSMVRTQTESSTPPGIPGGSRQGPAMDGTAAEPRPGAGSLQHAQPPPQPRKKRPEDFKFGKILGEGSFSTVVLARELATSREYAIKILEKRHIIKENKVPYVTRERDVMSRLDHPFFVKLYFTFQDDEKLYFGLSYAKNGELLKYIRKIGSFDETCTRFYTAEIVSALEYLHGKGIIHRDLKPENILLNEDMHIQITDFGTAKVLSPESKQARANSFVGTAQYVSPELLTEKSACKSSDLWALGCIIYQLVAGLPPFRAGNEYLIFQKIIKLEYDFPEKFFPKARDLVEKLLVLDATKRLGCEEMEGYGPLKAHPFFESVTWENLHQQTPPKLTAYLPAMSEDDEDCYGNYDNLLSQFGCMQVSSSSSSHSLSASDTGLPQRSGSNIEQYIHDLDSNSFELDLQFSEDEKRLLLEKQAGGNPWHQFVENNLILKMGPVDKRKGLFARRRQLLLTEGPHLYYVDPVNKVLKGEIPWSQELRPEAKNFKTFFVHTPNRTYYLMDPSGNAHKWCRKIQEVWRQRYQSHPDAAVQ

[29] = target: Mitogen-activated protein kinase 1 (Homo sapiens) (UniProt P28482); assay: Inhibition of human MAPK1 at 10 uM relative to control
[30] = target: Ribosomal protein S6 kinase alpha-5 (Homo sapiens) (UniProt O75582); assay: Inhibition of human MSK1 at 10 uM relative to control
[31] = target: Serine/threonine-protein kinase Chk1 (Homo sapiens) (UniProt O14757); assay: Inhibition of human CHK1 at 10 uM relative to control
[32] = target: RAC-alpha serine/threonine-protein kinase (Homo sapiens) (UniProt P31749); assay: Inhibition of human PKBalpha at 10 uM relative to control
[33] = AUC (0 to infinity) in rat at 3 mg/kg, iv by LC/MS/MS analysis; type: ADME, organism-based; parameters: time infinity, dose 3 mg/kg, route intravenous; settings: plasma
In short: (§3)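 Rat pharmacokinetics with n = 3 per group. Compound given iv at 3 mg/kg or po at 5 mg/kg. Concentrations were measured by LC/MS/MS after administration. AUC0–inf is the area under the concentration–time curve. Clearance, elimination half-life and bioavailability were derived in the same study.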

[34] = target: Mitogen-activated protein kinase 11 (Homo sapiens) (UniProt Q15759); assay: Inhibition of human SAPK2B at 10 uM relative to control
[35] = target: Rho-associated protein kinase 2 (Homo sapiens) (UniProt O75116); assay: Inhibition of human ROCK-2 at 10 uM relative to control
Chain of Rho-associated protein kinase 2 (Homo sapiens) (O75116 whole entry, looked up): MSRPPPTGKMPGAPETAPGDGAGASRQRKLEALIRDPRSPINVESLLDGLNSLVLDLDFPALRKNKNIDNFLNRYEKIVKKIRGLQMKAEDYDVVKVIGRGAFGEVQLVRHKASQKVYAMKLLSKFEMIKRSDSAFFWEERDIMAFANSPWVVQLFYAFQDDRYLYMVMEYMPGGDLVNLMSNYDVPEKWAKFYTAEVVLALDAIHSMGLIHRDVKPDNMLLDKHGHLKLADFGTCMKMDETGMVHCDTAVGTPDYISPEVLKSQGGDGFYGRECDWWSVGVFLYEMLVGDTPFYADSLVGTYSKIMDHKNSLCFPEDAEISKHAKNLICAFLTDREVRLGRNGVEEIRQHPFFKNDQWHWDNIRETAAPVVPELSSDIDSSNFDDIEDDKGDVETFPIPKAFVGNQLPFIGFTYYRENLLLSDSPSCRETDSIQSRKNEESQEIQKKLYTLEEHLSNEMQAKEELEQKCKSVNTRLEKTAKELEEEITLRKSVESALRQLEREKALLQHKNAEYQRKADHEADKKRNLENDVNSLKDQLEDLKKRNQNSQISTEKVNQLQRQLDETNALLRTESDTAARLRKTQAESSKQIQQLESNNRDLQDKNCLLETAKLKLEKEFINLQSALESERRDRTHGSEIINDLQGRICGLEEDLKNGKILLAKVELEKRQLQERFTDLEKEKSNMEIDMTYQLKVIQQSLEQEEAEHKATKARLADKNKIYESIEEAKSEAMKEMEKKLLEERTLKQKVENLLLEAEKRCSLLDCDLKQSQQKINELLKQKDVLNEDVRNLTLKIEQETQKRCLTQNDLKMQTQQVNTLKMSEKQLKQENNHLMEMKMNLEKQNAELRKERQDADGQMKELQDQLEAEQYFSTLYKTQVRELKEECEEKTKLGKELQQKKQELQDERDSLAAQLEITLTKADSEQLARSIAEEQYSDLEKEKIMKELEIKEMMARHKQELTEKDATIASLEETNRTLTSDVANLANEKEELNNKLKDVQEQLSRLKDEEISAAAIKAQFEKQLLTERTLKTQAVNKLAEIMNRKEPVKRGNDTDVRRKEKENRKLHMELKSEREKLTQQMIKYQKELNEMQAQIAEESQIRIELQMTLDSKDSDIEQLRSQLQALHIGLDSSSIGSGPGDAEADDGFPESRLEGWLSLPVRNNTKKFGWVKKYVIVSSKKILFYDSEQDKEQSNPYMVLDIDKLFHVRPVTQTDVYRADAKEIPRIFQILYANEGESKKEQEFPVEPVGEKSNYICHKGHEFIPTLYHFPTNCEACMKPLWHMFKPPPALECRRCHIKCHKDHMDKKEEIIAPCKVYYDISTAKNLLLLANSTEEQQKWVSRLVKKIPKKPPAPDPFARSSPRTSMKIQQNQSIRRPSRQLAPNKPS

[36] = target: MAP kinase-activated protein kinase 5 (Homo sapiens) (UniProt Q8IW41); assay: Inhibition of human PRAK at 10 uM relative to control
[37] = Plasma concentration in ICR mouse at 30 mg/kg, iv measured at 0.25 hrs by LC/MS/MS analysis; type: ADME, organism-based; parameters: dose 30 mg/kg, route intravenous; in short: as §1
[38] = target: CDK2/Cyclin A2 (Homo sapiens) (UniProt P24941+P20248); assay: Inhibition of human CDK2/cyclinA at 10 uM relative to control; type: protein-complex assay
[39] = Plasma concentration in ICR mouse at 30 mg/kg, iv measured at 0.75 hrs by LC/MS/MS analysis; type: ADME, organism-based; parameters: dose 30 mg/kg, route intravenous; in short: as §1
[40] = Oral bioavailability in rat at 5 mg/kg by LC/MS/MS analysis; type: ADME, organism-based; settings: in vivo; in short: as §2
[41] = AUC (0 to infinity) in rat at 5 mg/kg, po by LC/MS/MS analysis; type: ADME, organism-based; parameters: time infinity, dose 5 mg/kg, route oral; settings: plasma; in short: as §3

## Cl.O=c1[nH]nc2c(NCCCc3cccnc3)cc(Cl)cn12
[1]
  IC50: 520 nM
[2]
  EC50: 1680 nM

## COc1ccc(OCCn2nc3c(N)cccn3c2=O)cc1
[1]
  IC50: > 50000 nM

## COc1ccc(CCC(=O)Nc2cccn3c(=O)[nH]nc23)cc1
[1]
  IC50: > 50000 nM

## COc1cc(CCCNc2cc(C)cn3c(=O)[nH]nc23)ccn1.Cl
[1]
  IC50: 641 nM
[2]
  EC50: 9110 nM

## Cc1ccc(CCCNc2cc(Cl)cn3c(=O)[nH]nc23)cn1.Cl
[1]
  IC50: 342 nM
[2]
  EC50: 2740 nM

## COc1cccc(CCCNc2cc(Cl)cn3c(=O)[nH]nc23)c1
[1]
  IC50: 190 nM
[2]
  EC50: 2710 nM

## Cc1cc(CCCNc2cc(Cl)cn3c(=O)[nH]nc23)ccn1.Cl
[1]
  IC50: 818 nM
[2]
  EC50: 7030 nM

## Cc1cc(NCCCc2ccncc2)c2n[nH]c(=O)n2c1.Cl
[1]
  IC50: 607 nM
[2]
  EC50: 6230 nM

## Cc1cc(NCCCc2ccccn2)c2n[nH]c(=O)n2c1.Cl
[1]
  IC50: 1200 nM
[2]
  EC50: 21100 nM

## Cl.O=c1[nH]nc2c(NCCCc3ccncc3)cc(Cl)cn12
[1]
  IC50: 111 nM
[3]
  inhibition: 2%
[4]
  inhibition: 53%
[5]
  inhibition: 99%
[6]
  inhibition: 90%
[7]
  inhibition: 5%
[8]
  Kp at 0.75 h: 0.1
[9]
  half-life: 72 min
[10]
  inhibition: -1%
[11]
  concentration at 0.25 h: 214 ng/g
[12]
  concentration at 0.75 h: 107 ng/g
[13]
  inhibition: 22%
[2]
  EC50: 1780 nM
[14]
  Kp at 0.25 h: 0.34
[15]
  inhibition: 19%
[16]
  inhibition: 25%
Homo sapiens
  inhibition: 0%
[17]
  inhibition: 34%
[18]
  half-life: 24 min
[19]
  inhibition: 9%
[20]
  inhibition: 5%
[21]
  inhibition: 9%
[22]
  inhibition: 18%
[23]
  inhibition: 14%
[24]
  clearance: 20 mL/min/kg
[25]
  solubility: > 10000 µg/mL
[26]
  inhibition: 19%
[27]
  inhibition: -1%
[28]
  inhibition: 10%
[29]
  inhibition: 15%
[30]
  inhibition: 9%
[31]
  inhibition: 21%
[32]
  inhibition: 12%
[33]
  AUC(0-inf): 2490 ng·h/mL
[34]
  inhibition: 1%
[35]
  inhibition: 27%
[36]
  inhibition: 14%
[37]
  concentration at 0.25 h: 634 ng/mL
[38]
  inhibition: 54%
[39]
  concentration at 0.75 h: 1050 ng/mL
[40]
  bioavailability: 83%
[41]
  AUC(0-inf): 3460 ng·h/mL

## COc1ccc(OCCNc2cc(C)cn3c(=O)[nH]nc23)cc1
[1]
  IC50: 7010 nM
